ChEMBL document CHEMBL1157311, “Aurilides B and C, cancer cell toxins from a Papua New Guinea collection of the marine cyanobacterium Lyngbya majuscula” (2006)

Key:
[1] = Cytotoxicity against mouse Neuro2a cells after 48 hrs by MTT assay; type: functional; settings: N2a, read-out: LC50 (the source's name)
Method in brief: (§1)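 Cells seeded at 6000/well and grown 24 h, then given test chemicals dissolved in DMSO and diluted in serum-free medium (DMSO under 0.5% final). Viability read by MTT reduction after 48 h exposure; LC50 reported. Method follows Alley et al.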

NCI-H460 = assay: Cytotoxicity against human NCI-H460 cells after 48 hrs by MTT assay; type: functional; settings: NCI-H460, 48 h, read-out: LC50 (the source's name); method in brief: as §1

Question: With CC/C=C(\C)[C@H]1OC(=O)[C@H](C)N(C)C(=O)[C@H](C(C)C)NC(=O)CN(C)C(=O)[C@H]([C@H](C)CC)N(C)C(=O)[C@H](C(C)C)NC(=O)[C@@H](C(C)C)OC(=O)/C(C)=C/C[C@H](O)[C@@H]1C [AURILIDE C] as the compound, how does the CC50 [1] read?
Answer: 50 nM

Question: What about the CC50 (NCI-H460) of the same compound?
Answer: 130 nM
